Source: PubChem
PvdQ acylase = P. aeruginosa PvdQ acylase inhibition. purified PvdQ acylase, fluorescence plate reader. inhibition, % at 10 µM. AID 488965. hit rate 0.063% among 340,000; in the data active = inhibition above about 30%, passing the limit was not always enough
ATG4B inhibitor = ATG4B (human) cysteine protease inhibition; Q9Y4P1; ATG4B cleavage of LC3-PLA2, NBD-HPC fluorescence, 1 h; inhibition, % at 8.33 µM; hit rate 0.51% among 340,000; AID 504462; in the data active = inhibition above about 40%
HKDC1 inhibitor = inhibitors of human hexokinase HKDC1 | Q2TB90 | recombinant HKDC1, G6PDH/diaphorase resazurin coupled fluorescence | inhibition, % at 20 µM | hit rate 0.16% among 340,000 | AID 493160;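 active = inhibition above about 35% when tested at 20 µM, limit read from the data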
Target sequence (Q2TB90 whole entry, looked up): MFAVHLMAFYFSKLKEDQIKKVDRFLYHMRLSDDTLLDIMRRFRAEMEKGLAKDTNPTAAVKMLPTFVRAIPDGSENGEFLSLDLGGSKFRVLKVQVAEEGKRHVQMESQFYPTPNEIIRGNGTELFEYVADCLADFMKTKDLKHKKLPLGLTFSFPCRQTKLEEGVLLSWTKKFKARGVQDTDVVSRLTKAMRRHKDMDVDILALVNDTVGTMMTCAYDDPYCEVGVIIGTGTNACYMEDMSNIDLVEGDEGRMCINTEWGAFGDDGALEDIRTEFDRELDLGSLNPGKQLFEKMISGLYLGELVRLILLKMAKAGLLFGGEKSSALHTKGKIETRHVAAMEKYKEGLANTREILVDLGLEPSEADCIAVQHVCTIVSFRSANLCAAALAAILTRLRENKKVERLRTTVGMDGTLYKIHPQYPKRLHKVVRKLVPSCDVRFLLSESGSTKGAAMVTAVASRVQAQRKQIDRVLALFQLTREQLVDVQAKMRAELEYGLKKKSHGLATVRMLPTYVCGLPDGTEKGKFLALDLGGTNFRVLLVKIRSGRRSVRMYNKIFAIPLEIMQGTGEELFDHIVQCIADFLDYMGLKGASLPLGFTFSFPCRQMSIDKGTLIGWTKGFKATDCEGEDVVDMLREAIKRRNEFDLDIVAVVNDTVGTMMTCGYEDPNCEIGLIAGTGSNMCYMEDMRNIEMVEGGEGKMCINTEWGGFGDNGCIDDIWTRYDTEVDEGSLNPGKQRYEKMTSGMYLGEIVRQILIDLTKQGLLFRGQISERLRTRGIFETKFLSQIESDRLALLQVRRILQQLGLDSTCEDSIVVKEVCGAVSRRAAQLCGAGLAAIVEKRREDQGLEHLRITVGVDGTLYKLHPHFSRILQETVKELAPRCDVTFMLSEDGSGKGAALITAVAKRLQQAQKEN
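System: Recombinant HKDC1 hexokinase | Amount: HKDC1 at 5 µg/mL | Reagent: Glucose with 1 mM ATP | Doses: Single 20 µM dose | Incubation: Reaction time 90 min, room temperature, protected from light | Signal: Coupled resazurin fluorescence, excitation 525 nm, emission 613 nm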
VIM-2 inhibitor = inhibitors of Pseudomonas aeruginosa VIM-2 metallo-beta-lactamase; purified VIM-2, nitrocefin hydrolysis, epi-absorbance fluorescence; hit rate 0.89% among 290,000; inhibition, % at 5.6 µM;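 active = inhibition above the mean of all tested compounds plus 3 SD, cutoff set per screening run, cut at about 7.5% in these data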;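 note: red hydrolysis product quenches plate fluorescence so inhibitors raise well fluorescence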
IMP-1 inh-1 = blocks Pseudomonas aeruginosa IMP-1 metallo-beta-lactamase; purified IMP-1, nitrocefin hydrolysis, epi-absorbance fluorescence; inhibition, % at 5.6 µM; hit rate 0.45% among 290,000; AID 1556;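 active = inhibition above the mean plus 3 SD of all compounds in the same screening run, cut at about 4.5% in these data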
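assay system = purified recombinant IMP-1 metallo-beta-lactamase enzyme | schedule = 15 min preincubation plus 25 min reaction at 25 °C | signal = Epi-absorbance fluorescence, 480 nm excitation, 530 nm emission | read-out basis = percent inhibition from optical density relative to buffer-blank wells | controls = IMP-1 with DMSO as 0%, enzyme-free DMSO as 100%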
MIN6 prolif = inducers of beta-cell replication in MIN6 cells; MIN6 cells proliferation, ATPlite luminescence, 48 h; cells starved in 0.2% serum; 100% = growth in 10% serum; proliferation, % at 10 µM; hit rate 0.29% among 330,000; AID 2380;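 active = compounds whose signal lies at least 3.5 SD above the mean of all wells on their plate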
IMP-1 inh-2 = selectivity counter-screen for VIM-2 inhibitors: IMP-1 metallo-beta-lactamase inhibitors | shares compounds with VIM-2 inhibitor | purified IMP-1, nitrocefin hydrolysis, epi-absorbance fluorescence | inhibition, % at 5.6 µM | 1,300 tested, under 10 active; call rule not given here
VIM-2 FRET inh = VIM-2 FRET inhibition, artifact counter-screen | purified VIM-2, CCF2 FRET substrate hydrolysis | hit rate 23% among 1,300 | inhibition, % at 5.6 µM | shares compounds with VIM-2 inhibitor;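 active = inhibition above the mean of all tested compounds plus 3 SD, cut at about 19% in these data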
TEM-1 inh = selectivity counter-screen for VIM-2 inhibitors: E. coli TEM-1 inhibitors; shares compounds with VIM-2 inhibitor; Purified TEM-1, nitrocefin hydrolysis, epi-absorbance fluorescence; inhibition, % at 5.6 µM; hit rate 3% among 1,300; AID 1866;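 active = inhibition above that campaign's mean inhibition plus 3 SD, cut at about 0.46% in these data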
VIM-2 confirm 2 = confirmation of P. aeruginosa VIM-2 metallo-beta-lactamase inhibitors; shares compounds with VIM-2 inhibitor; hit rate 96% among 1,300; purified VIM-2, nitrocefin hydrolysis, epi-absorbance; inhibition, % at 5.6 µM; AID 2187;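 active = inhibition of the VIM-2 beta-lactamase enzyme above about 11% from the earlier first-round screen, limit read from the data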
Large screens that a line does not name were inactive (follow-up assays come after a bar, where shown). This is a sample that favours compounds with a hit; in the whole collection about 2% have one here.

COC(=O)CSC1=C(C#N)C(c2ccc3c(c2)OCO3)C2=C(CCCC2=O)N1 (stereo not drawn)	none
Cc1cc(-c2ccc(/C=N/n3cnnc3)o2)c(C)c([N+](=O)[O-])c1	VIM-2 inhibitor 87 | IMP-1 inh-2 inactive | VIM-2 FRET inh inactive | TEM-1 inh inactive | VIM-2 confirm 2 91
NC(=O)C1CCN(C(=O)Cc2ccsc2)CC1	none
CC(=O)c1ccc(NC(=O)CN2CCN(c3ccccc3)CC2)cc1	none
CC(C)Oc1cc2oc(=O)c3c(c2cc1Cl)CCC3	none
c1cncc(Nc2nc(-c3cccnc3)cs2)c1	VIM-2 inhibitor 12 | IMP-1 inh-2 inactive | VIM-2 FRET inh inactive | TEM-1 inh inactive | VIM-2 confirm 2 41
CC1CCCCN1CCNC(=O)c1cc2c(=O)n(C)c3ccccc3c2n1C (stereo not drawn)	VIM-2 inhibitor 20 | IMP-1 inh-2 inactive | VIM-2 FRET inh inactive | TEM-1 inh inactive | VIM-2 confirm 2 31
NC(=O)C1CCN(CC(=O)Nc2ccccc2Sc2ccc(Cl)cc2)CC1	none
Cn1nc(-c2ccc(OCC(=O)Nc3cccnc3)cc2)c2ccccc2c1=O	VIM-2 inhibitor 20.4 | IMP-1 inh-2 inactive | VIM-2 FRET inh inactive | TEM-1 inh inactive | VIM-2 confirm 2 30.9
O=C(CSc1nnc(NC(=O)c2cc(Br)ccc2Cl)s1)NCC1CCCO1 (stereo not drawn)	VIM-2 inhibitor 25 | IMP-1 inh-2 inactive | VIM-2 FRET inh 48 | TEM-1 inh inactive | VIM-2 confirm 2 33
Cc1c(Cl)c(-c2n[nH]c(=S)n2-c2ccc(F)cc2)nn1C	VIM-2 inhibitor 16 | IMP-1 inh-2 inactive | VIM-2 FRET inh 42 | TEM-1 inh inactive | VIM-2 confirm 2 30
CC(Oc1ccc2c3c(c(=O)oc2c1)CCC3)C(=O)NCCCn1ccnc1 (stereo not drawn)	VIM-2 inhibitor 26.7 | IMP-1 inh-2 inactive | VIM-2 FRET inh inactive | TEM-1 inh inactive | VIM-2 confirm 2 39.4
NC(=O)COc1cc2oc(=O)c3c(c2cc1Cl)CCCC3	VIM-2 inhibitor 14.3 | IMP-1 inh-2 inactive | VIM-2 FRET inh inactive | TEM-1 inh inactive | VIM-2 confirm 2 19.1
NCCCC[C@H]1CNC(=S)N1CCCCC1CCCCC1	none
O=C1OC(c2ccccc2)c2ccccc21 (stereo not drawn)	PvdQ acylase inconclusive
CN1CCc2cc3c(c4c2[C@H]1[C@H](O)c1ccccc1-4)OCO3	VIM-2 inhibitor 17 | IMP-1 inh-2 inactive | VIM-2 FRET inh inactive | TEM-1 inh inactive | VIM-2 confirm 2 24
COc1ccc(Cl)cc1N1C(=O)CC(N2CCN(S(=O)(=O)c3ccccc3F)CC2)C1=O (stereo not drawn)	none (no result: VIM-2 inhibitor, IMP-1 inh-1)
CCc1nc(NCCCn2ccnc2)c2oc3ccccc3c2n1	VIM-2 inhibitor 67 | IMP-1 inh-2 inactive | VIM-2 FRET inh inactive | TEM-1 inh inactive | VIM-2 confirm 2 79
OCC(O)CNC(=S)NC1CCCCC1 (stereo not drawn)	none
COC(=O)c1ccc(CN2C(=O)NC(CC(C)C)C2=O)cc1 (stereo not drawn)	none
CCc1nc2ccc(C(=O)NCCCN3CCN(c4ccccc4F)CC3)cc2nc1CC	none
CCN(CCN(C)C)C(=O)c1ccc2c(c1NCCO)C(=O)c1ccccc1C2=O	VIM-2 inhibitor 14.3 | IMP-1 inh-2 inactive | VIM-2 FRET inh inactive | TEM-1 inh inactive | VIM-2 confirm 2 23.1
NC(=O)c1ccc(N2CCN(c3ccccc3O)CC2)c([N+](=O)[O-])c1	none
O=C(O)c1cccc2c1C(=O)c1ccccc1C2=O	none
CC(Oc1cc2oc(=O)c3c(c2cc1Cl)CCC3)C(=O)NCCCn1ccnc1 (stereo not drawn)	VIM-2 inhibitor 27.9 | IMP-1 inh-2 inactive | VIM-2 FRET inh inactive | TEM-1 inh 2.3 | VIM-2 confirm 2 40.4
Oc1c(Cl)cc(CN2CCCCC2)c2cccnc12	VIM-2 inhibitor 15 (no result: ATG4B inhibitor, HKDC1 inhibitor) | IMP-1 inh-2 inactive | VIM-2 FRET inh inactive | TEM-1 inh inactive | VIM-2 confirm 2 17
Cc1ccc(N2C(=O)c3ccccc3C2=O)nc1	none (no result: MIN6 prolif)
COc1ccccc1N1CCN(Cc2cc(Br)c(O)c3ncccc23)CC1	VIM-2 inhibitor 24 | IMP-1 inh-2 inactive | VIM-2 FRET inh inactive | TEM-1 inh inactive | VIM-2 confirm 2 inactive
CC(C)C(=O)Nc1nnc(SCC(=O)NCC2CCCO2)s1 (stereo not drawn)	none
O=C1C(=O)N(Cc2cccnc2)C(c2ccccn2)/C1=C(/O)c1ccccc1 (stereo not drawn)	VIM-2 inhibitor 44 | IMP-1 inh-2 inactive | VIM-2 FRET inh 62 | TEM-1 inh inactive | VIM-2 confirm 2 50
Cc1nc(/C=C/c2ccccc2)[nH]c(=O)c1-c1ccccc1	none
CC(O)CNC(=O)Cc1cc(=O)[nH]c(=O)[nH]1 (stereo not drawn)	none
Cc1ccc(-n2ncc3c(SCc4ccccn4)ncnc32)c(C)c1	none
c1ccc(CCNc2nc(-c3ccccn3)nc3ccccc23)cc1	none
Cc1nc(C)c(-c2csc(Nc3cccnc3)n2)s1	VIM-2 inhibitor 30 | IMP-1 inh-2 inactive | VIM-2 FRET inh inactive | TEM-1 inh inactive | VIM-2 confirm 2 45
COc1ccc(Nc2nc(N3CCCC3)c3ccccc3n2)cc1	VIM-2 inhibitor 19 | IMP-1 inh-2 inactive | VIM-2 FRET inh inactive | TEM-1 inh inactive | VIM-2 confirm 2 35
CC(C)NS(=O)(=O)c1ccc(CCC(=O)NCc2cccnc2)cc1	none
Cc1ccc(-c2ccc(/C=N\n3cnnc3)o2)c(Br)c1	VIM-2 inhibitor 13 | IMP-1 inh-2 inactive | VIM-2 FRET inh inactive | TEM-1 inh inactive | VIM-2 confirm 2 24
C=C1CSc2nc(=O)c3c(C)c(C)sc3n21	VIM-2 inhibitor 20 (no result: MIN6 prolif) | IMP-1 inh-2 inactive | VIM-2 FRET inh inactive | TEM-1 inh inactive | VIM-2 confirm 2 32
O=S(=O)(c1ccc(Cl)c2ccccc12)N1CCCC1	none
O=[N+]([O-])c1cc(CN2CCCC2)c2cccnc2c1O	VIM-2 inhibitor 38 (no result: MIN6 prolif) | IMP-1 inh-2 inactive | VIM-2 FRET inh inactive | TEM-1 inh inactive | VIM-2 confirm 2 44
CC(Oc1cc2oc(=O)c3c(c2cc1Cl)CCC3)C(=O)NCc1ccncc1 (stereo not drawn)	VIM-2 inhibitor 15.9 | IMP-1 inh-2 inactive | VIM-2 FRET inh inactive | TEM-1 inh inactive | VIM-2 confirm 2 22.4
Cc1ccc(S(=O)(=O)N2CCN(C(=O)c3c(-c4ccccc4)noc3C)CC2)c(C)c1	none
Cc1nn(C)c2ncc(C(=O)c3ccccc3O)cc12	none
